The source of these data is ChEMBL document CHEMBL1136128, “3-(2-Benzyloxyphenyl)isoxazoles and isoxazolines: synthesis and evaluation as CFTR activators” (Bioorg Med Chem Lett, 2003).

Substrate in data set [1]: COc1ccc(COc2ccccc2C2=NOC(CCl)C2)cc1
Description: (§1) Vmax (maximal I influx) of compound against CFTR (cystic fibrosis transmembrane conductance regulator) in rat was determined. A digest of the protocol: (§2)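 Cells stably co-expressing human wild-type CFTR and YFP-H148Q were grown to confluence in 96-well plates and washed in PBS. Compounds were added from DMSO stocks, with full dose–responses run. A 100 mM inward iodide gradient was applied at 37 °C. Iodide influx was taken from the slope of the YFP fluorescence time course. Kd and Vmax (mM/s) are means of three or more experiments.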

Substrate in data set [2]: COC(=O)C1CC(c2ccccc2OCc2ccc(OC)cc2)=NO1
The description is as §1. A digest of the protocol: as §2

Substrate in data set [3]: COC(=O)C1CC(c2ccccc2OCc2ccc(Br)cc2)=NO1
The data set is described as §1. A digest of the protocol:
as §2

Substrate in data set [4]: COC(=O)c1onc(-c2ccccc2OCc2ccc(Br)cc2)c1C(=O)OC
Described as §1. A digest of the protocol: as §2

Substrate in data set [5]: COc1cccc(COc2ccccc2-c2cc(CO)on2)c1
The data set is described as §1. A digest of the protocol:
as §2

Substrate in data set [6]: COc1cccc(COc2ccccc2-c2cc(CCO)on2)c1
The description is as §1. A digest of the protocol: as §2

Substrate in data set [7]: COC(=O)c1cc(-c2ccccc2OCc2ccc(Br)cc2)no1
The data set is described as §1. A digest of the protocol: as §2

Substrate in data set [8]: ClCc1cc(-c2ccccc2OCc2ccc(Br)cc2)no1
Described as §1. A digest of the protocol: as §2

Substrate in data set [9]: COC(=O)C1CC(c2cc(Br)ccc2OCc2ccc(OC)cc2)=NO1
The description is as §1. A digest of the protocol: as §2

Substrate in data set [10]: COc1cccc(COc2ccccc2C2=NOC(CCl)C2)c1
The description is as §1. A digest of the protocol:
as §2

Substrate in data set [11]: COc1cccc(COc2ccccc2C2=NOC(CO)C2)c1
Described as §1. A digest of the protocol: as §2

Substrate in data set [12]: COC(=O)C1CC(c2ccccc2OCc2cccc(OC)c2)=NO1
Described as §1. A digest of the protocol: as §2

Substrate in data set [13]: COc1ccc(COc2ccc(Br)cc2-c2cc(CO)on2)cc1
The description is as §1. A digest of the protocol:
as §2

Substrate in data set [14]: COc1ccc(COc2ccccc2C2=NOC(CO)C2)cc1
The description is as §1. A digest of the protocol: as §2

Substrate in data set [15]: COc1ccc(COc2ccccc2-c2cc(CO)on2)cc1
The description is as §1. A digest of the protocol: as §2

Substrate in data set [16]: OCCc1cc(-c2ccccc2OCc2ccc(Br)cc2)no1
Described as §1. A digest of the protocol:
as §2

Substrate in data set [17]: OCc1cc(-c2ccccc2OCc2ccc(Br)cc2)no1
Described as §1. A digest of the protocol: as §2

Substrate in data set [18]: COc1ccc(COc2ccccc2-c2cc(CCO)on2)cc1
The description is as §1. A digest of the protocol:
as §2

B1: Cystic fibrosis transmembrane conductance regulator (Rattus norvegicus), P34158 (protein)
chain: MQKSPLEKASFISKLFFSWTTPILRKGYRHHLELSDIYQAPSSDSADHLSEKLEREWDREQASKKKPQLIHALRRCFVWRFVFYGVLLYLGEVTKAVQPVLLGRIIASYDPDNTEERSIAIYLGIGLCLLFIVRTLLLHPAIFGLHHIGMQMRIAMFSLIYKKTLKLSSRVLDKISIGQLISLLSNNLNKFDEGLALAHFIWIAPLQVVLLMGLLWDLLQFSAFCGLGLLIVLVIFQAILGKMMVKYRDKRAAKINERLVITSEVIDNIYSVKAYCWESAMEKIIESLREEELKMTRRSAYMRFFTSSAFFFSGFFVVFLSVLPYTVINGIVLRKIFTTISFCIVLRMSVTRQFPTAVQIWYDSLGMIRKIQDFLQTQEYKVLEYNLMFTGLVMENVTAFWEEGFQELLEKVQLNNDDRKTSNGENHLSFSHLCLVGNPVLKNINLNIKKGEMLAITGSTGAGKTSLLMLILGELEASEGIIKHSGRVSFSSQISWIMPGTIKENIIFGVSYDEYRYKSVVKACQLQEDITKFAEQDNTVLGEGGVTLSGGQRARISLARAVYKDADLYLLDSPFGYLDVLTEEQIFESCVCKLMASKTRILVTSKMEQLKKADKILILHEGSSYFYGTFSELQSLRPDFSSKLMGYDTFDQFTEERRSSILTETLRRFSVDDASTTWNKAKQSFRQTGEFGEKRKNSILSSFSSVKKISIVQKTPLSIEGESDDLQERRLSLVPDSEHGEAALPRSNMITAGPTFPGRRRQSVLDLMTFTPSSVSSSLQRTRASIRKISLAPRISLKEEDIYSRRLSQDSTLNITEEINEEDLKECFFDDMVKIPTVTTWNTYLRYFTLHRGLFAVLIWCVLVFLVEVAASLFVLWLLKNNPVNGGNNGTKIANTSYVVVITSSSFYYIFYIYVGVADTLLALSLFRGLPLVHTLITASKILHRKMLHSILHAPMSTFNKLKAGGILNRFSKDIAILDDFLPLTIFDFIQLLFIVVGAIIVVSALQPYIFLATVPGLAVFILLRAYFLHTSQQLKQLESEGRSPIFTHLVTSLKGLWTLRAFRRQTYFETLFHKALNLHTANWFMYLATLRWFQMRIDMIFVLFFIVVTFISILTTGEGEGTTGIILTLAMNIMSTLQWAVNSSIDTDSLMRSVSRVFKFIDIQTEESICTKIMKELHSEDSPNALVIKNEHVKKCDTWPSGGEMVVKDLTVKYVDDGNAILENISFSISPGQRVGLLGRTGSGKSTLLSAFLRMLNIKGEIQIDGVSWNSMTLQEWRKAFGVITQKVFIFSGTFRQNLDPNGKWRDEEIWKVADQVGLKSVIEQFPGQLNFTLVDGGYVLSHGHKQLMCLARSVLSKAKIILLDEPSANLDPITYQVIRRVLRQAFAGCTVVLCEHRIEAMLDCQRFLVIEQGNVWQYESLQALLSEKSVFQRALSSSEKMKLFHGRHSSKQKPRTQITAVKEETEEEVQETRL
Turning to B1, the Vmax stood at 1.2 mM/s in data set [1]; 1.13 mM/s in [2]; 0.81 mM/s in data set [3]; 0.97 mM/s in data set [4]; 1.04 mM/s in [5]; 0.94 mM/s in [6]. Further, the maximal velocity (Vmax) in data set [7] is 1.01 mM/s; in data set [8], 1.02 mM/s; in [9], 1.04 mM/s; in [10], 1.02 mM/s; in [11] it was 0.99 mM/s; in data set [12], 1.08 mM/s. For the same protein, the Vmax in [13] came to 1.03 mM/s; in data set [14] it was 1.07 mM/s; in [15], 1.06 mM/s; in data set [16], 1.02 mM/s; in [17], 1.06 mM/s; in [18] it was 1.05 mM/s.

In general, Vmax refers to the rate approached at saturating substrate.
